Measured values reported in ChEMBL document CHEMBL2424587, “Antiproliferative activity of abietane diterpenoids against human tumor cells” (J Nat Prod, 2013).
Active and inactive are the calls of the source. No cut-off for these calls is given here.

system: MOLT-3; assay: Cytotoxicity against human MOLT3 cells after 72 hrs by MTT assay; format: functional, cell-based; details: MOLT-3, 72 h
Procedure, shortened: (§1)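 MTT assay: 1 × 10^4 exponentially growing cells per well incubated 72 h over a range of compound concentrations; MTT 0.5 mg/mL for 4 h at 37 °C, then 10% SDS in 0.05 M HCl overnight at room temperature in the dark; absorbance at 570 nm. Leukemia and SK-MEL-1 lines grown in RPMI 1640, MCF-7 in DMEM, both with 10% heat-inactivated FBS. IC50 given as mean ± SEM of 3–5 independent experiments, each in triplicate.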

Row | SMILES | IC50 [µM]
1 | COc1ccc(C(=O)OC2=C(C(C)C)C(=O)C3=C(C2=O)[C@@]2(C)CCCC(C)(C)[C@@H]2[C@H](O)[C@H]3OC(C)=O)cc1 | 1.5

system: HL-60; assay: Induction of apoptosis in human HL60 cells assessed as nuclear chromatin condensation after 6 hrs by Hoechst 33258 staining-based fluorescence microscopy; format: functional, cell-based; details: not given

Row | SMILES | Activity
2 | COc1ccc(C(=O)OC2=C(C(C)C)C(=O)C3=C(C2=O)[C@@]2(C)CCCC(C)(C)[C@@H]2[C@H](O)[C@H]3OC(C)=O)cc1 | Active

system: HL-60; assay: Induction of apoptosis in human HL60 cells assessed as procaspase-9 cleavage at 3 uM after 24 hrs by immunoblotting analysis; format: functional, cell-based; details: not given
Procedure, shortened: (§2)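 HL-60 cells treated 24 h with 3 μM; immunoblots of lysates probed with antibodies that recognize both pro-caspases and cleaved caspases, and for PARP.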

Row | SMILES | Activity
3 | COc1ccc(C(=O)OC2=C(C(C)C)C(=O)C3=C(C2=O)[C@@]2(C)CCCC(C)(C)[C@@H]2[C@H](O)[C@H]3OC(C)=O)cc1 | Active

system: U-937; assay: Cytotoxicity against human U937 cells after 72 hrs by MTT assay; format: functional, cell-based; details: U-937, 72 h; procedure, shortened: as §1

Row | SMILES | IC50 [µM]
4 | COc1ccc(C(=O)OC2=C(C(C)C)C(=O)C3=C(C2=O)[C@@]2(C)CCCC(C)(C)[C@@H]2[C@H](O)[C@H]3OC(C)=O)cc1 | 1.4

system: HL-60; assay: Cell cycle arrest in human HL60 cells assessed as accumulation at S phase at 3 uM after 24 hrs by […]propidium iodide staining-based flow cytometry (reference value: 32%); format: functional; details: not given

Row | SMILES | Activity [%]
5 | COc1ccc(C(=O)OC2=C(C(C)C)C(=O)C3=C(C2=O)[C@@]2(C)CCCC(C)(C)[C@@H]2[C@H](O)[C@H]3OC(C)=O)cc1 | 21

system: HL-60; assay: Induction of apoptosis in human HL60 cells assessed as externalization of phosphotidylserine at 3 uM after 24 hrs by AnnexinV-FITC/propidium iodide staining-based flow cytometry; format: functional, cell-based; details: not given
Procedure, shortened: (§3)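 HL-60 cells given 3 μM for 24 h, stained with annexin V-FITC and propidium iodide, and analysed by flow cytometry; annexin+/PI− cells scored as early apoptotic and double-positive cells as late; three separate experiments.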

Row | SMILES | Activity
6 | COc1ccc(C(=O)OC2=C(C(C)C)C(=O)C3=C(C2=O)[C@@]2(C)CCCC(C)(C)[C@@H]2[C@H](O)[C@H]3OC(C)=O)cc1 | Active

system: HL-60; assay: Induction of apoptosis in human HL60 cells assessed as release of Smac/DIABLO to cytosolic fraction by Western blotting analysis; format: functional, cell-based; details: not given

Row | SMILES | Activity
7 | COc1ccc(C(=O)OC2=C(C(C)C)C(=O)C3=C(C2=O)[C@@]2(C)CCCC(C)(C)[C@@H]2[C@H](O)[C@H]3OC(C)=O)cc1 | Active

system: HL-60; assay: Induction of apoptosis in human HL60 cells assessed as late apoptotic cells at 3 uM after 24 hrs by AnnexinV-FITC/propidium iodide staining-based flow cytometry (reference value: 3.1%); format: functional; details: not given; procedure, shortened: as §3

Row | SMILES | Activity [%]
8 | COc1ccc(C(=O)OC2=C(C(C)C)C(=O)C3=C(C2=O)[C@@]2(C)CCCC(C)(C)[C@@H]2[C@H](O)[C@H]3OC(C)=O)cc1 | 30.2

system: SK-MEL-1; assay: Cytotoxicity against human SK-MEL-1 cells after 72 hrs by MTT assay; format: functional, cell-based; details: SK-MEL-1, 72 h; procedure, shortened: as §1

Row | SMILES | IC50 [µM]
9 | COc1ccc(C(=O)OC2=C(C(C)C)C(=O)C3=C(C2=O)[C@@]2(C)CCCC(C)(C)[C@@H]2[C@H](O)[C@H]3OC(C)=O)cc1 | 7.2

system: MCF7; assay: Cytotoxicity against human MCF7 cells after 72 hrs by MTT assay; format: functional, cell-based; details: MCF7, 72 h; procedure, shortened: as §1

Row | SMILES | IC50 [µM]
10 | COc1ccc(C(=O)OC2=C(C(C)C)C(=O)C3=C(C2=O)[C@@]2(C)CCCC(C)(C)[C@@H]2[C@H](O)[C@H]3OC(C)=O)cc1 | 3.1

system: HL-60; assay: Induction of apoptosis in human HL60 cells assessed as release of AIF to cytosolic fraction by Western blotting analysis; format: functional, cell-based; details: not given

Row | SMILES | Activity
11 | COc1ccc(C(=O)OC2=C(C(C)C)C(=O)C3=C(C2=O)[C@@]2(C)CCCC(C)(C)[C@@H]2[C@H](O)[C@H]3OC(C)=O)cc1 | Active

system: U-937; assay: Cytotoxicity against human U937 cells overexpressing Bcl-2 protein after 72 hrs by MTT assay; format: functional, cell-based; details: U-937, 72 h

Row | SMILES | IC50 [µM]
12 | COc1ccc(C(=O)OC2=C(C(C)C)C(=O)C3=C(C2=O)[C@@]2(C)CCCC(C)(C)[C@@H]2[C@H](O)[C@H]3OC(C)=O)cc1 | 2.1

system: HL-60; assay: Induction of apoptosis in human HL60 cells assessed as release of cytochrome c to cytosolic fraction by Western blotting analysis; format: functional, cell-based; details: not given

Row | SMILES | Activity
13 | COc1ccc(C(=O)OC2=C(C(C)C)C(=O)C3=C(C2=O)[C@@]2(C)CCCC(C)(C)[C@@H]2[C@H](O)[C@H]3OC(C)=O)cc1 | Active

system: HL-60; assay: Induction of apoptosis in human HL60 cells assessed as procaspase-4 cleavage at 3 uM after 24 hrs by immunoblotting analysis; format: functional, cell-based; details: not given; procedure, shortened: as §2

Row | SMILES | Activity
14 | COc1ccc(C(=O)OC2=C(C(C)C)C(=O)C3=C(C2=O)[C@@]2(C)CCCC(C)(C)[C@@H]2[C@H](O)[C@H]3OC(C)=O)cc1 | Active

system: HL-60; assay: Cytotoxicity against human HL60 cells overexpressing Bcl-XL protein after 72 hrs by MTT assay; format: functional, cell-based; details: HL-60, 72 h

Row | SMILES | IC50 [µM]
15 | COc1ccc(C(=O)OC2=C(C(C)C)C(=O)C3=C(C2=O)[C@@]2(C)CCCC(C)(C)[C@@H]2[C@H](O)[C@H]3OC(C)=O)cc1 | 2.9

system: HL-60; assay: Induction of apoptosis in human HL60 cells assessed as reduction in mitochondrial membrane potential at 3 uM after 24 hrs by JC-1 staining-based flow cytometry; format: functional, cell-based; details: not given
Procedure, shortened: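 ΔΨm in HL-60 cells after 24 h at 3 μM assessed by JC-1 fluorescence on flow cytometry; two separate experiments, each in triplicate.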

Row | SMILES | Activity
16 | COc1ccc(C(=O)OC2=C(C(C)C)C(=O)C3=C(C2=O)[C@@]2(C)CCCC(C)(C)[C@@H]2[C@H](O)[C@H]3OC(C)=O)cc1 | Active
